The values below come from ChEMBL document CHEMBL2062446, “Design of a Potent CB1 Receptor Antagonist Series: Potential Scaffold for Peripherally-Targeted Agents” (ACS Med Chem Lett, 2012).

The subject of one data set is MDR1. The data set can be described thus: Apparent permeability from apical to basal side of MDCK cells expressing MDR1. In kind it is ADME, cell-based, Canis lupus familiaris. The settings on record: dog. The method, boiled down: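 MDCK cells transfected with the MDR1 gene were used to assess whether compounds are MDR1 transporter substrates.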
The nature of data set [1]: 1-Octanol-sodium phosphate buffer partition coefficient, log D of the compound at pH 7.4 after 24 hrs by shake flask method. The data set is classed as physicochemical.

On to `O=C(NC1CCCOc2c1nn(-c1ccccc1Cl)c2-c1ccc(Cl)cc1)c1ccon1` (racemic), for which the Papp A→B in the data set with MDR1 is 6.6 ×10⁻⁶ cm/s.

Take `O=C1CCCN1C1CCCOc2c1nn(-c1ccccc1Cl)c2-c1ccc(Cl)cc1` (racemic): in the data set with MDR1, the Papp A→B was found to be 11.2 ×10⁻⁶ cm/s.

On to `COC(=O)NC1CCCOc2c1nn(-c1ccccc1Cl)c2-c1ccc(Cl)cc1` (racemic), for which, in the data set with MDR1, the Papp A→B was determined as 9.1 ×10⁻⁶ cm/s.

`CS(=O)(=O)CC(=O)NC1CCCOc2c1nn(-c1ccccc1Cl)c2-c1ccc(Cl)cc1` (racemic): the Papp A→B in the data set with MDR1 turned out to be 2.7 ×10⁻⁶ cm/s.

As to `CC(=O)NC1CCCOc2c1nn(-c1ccccc1Cl)c2-c1ccc(Cl)cc1` (racemic), the Papp A→B in the data set with MDR1 was 14.1 ×10⁻⁶ cm/s.

`CC(C)C(=O)NC1CCCOc2c1nn(-c1ccccc1Cl)c2-c1ccc(Cl)cc1` (racemic): the Papp A→B in the data set with MDR1 came out at 6.9 ×10⁻⁶ cm/s.

For the molecule `CC(C)C(=O)N[C@@H]1CCCOc2c1nn(-c1ccccc1Cl)c2-c1ccc(Cl)cc1`, the Papp A→B in the data set on MDR1 amounted to 8.4 ×10⁻⁶ cm/s.

For `CCNC(=O)NC1CCCOc2c1nn(-c1ccccc1Cl)c2-c1ccc(Cl)cc1` (racemic), in the data set with MDR1, the Papp A→B amounted to 6.3 ×10⁻⁶ cm/s.

With `CC(F)(F)CN1CCOc2c(nn(-c3ccccc3Cl)c2-c2ccc(Cl)cc2)C1=O`, the logD at 24 h in data set [1] worked out at 4.1. Further, in the data set with MDR1, the Papp A→B worked out at 7.1 ×10⁻⁶ cm/s.

Consider `CCC(=O)NC1CCCOc2c1nn(-c1ccccc1Cl)c2-c1ccc(Cl)cc1` (racemic), for which the Papp A→B with MDR1 is 12.1 ×10⁻⁶ cm/s.

On to `CCOCC(=O)NC1CCCOc2c1nn(-c1ccccc1Cl)c2-c1ccc(Cl)cc1` (configuration not stated), for which, in the data set on MDR1, the Papp A→B is 6.5 ×10⁻⁶ cm/s.

Regarding `N#CC1(C(=O)NC2CCCOc3c2nn(-c2ccccc2Cl)c3-c2ccc(Cl)cc2)CC1` (configuration not stated), the Papp A→B with MDR1 was 1 ×10⁻⁶ cm/s.

On to `O=C(NC1CCCOc2c1nn(-c1ccccc1Cl)c2-c1ccc(Cl)cc1)c1cnon1` (racemic), for which, in the data set on MDR1, the Papp A→B was found to be 3 ×10⁻⁶ cm/s.

In the case of `COCC(=O)NC1CCCOc2c1nn(-c1ccccc1Cl)c2-c1ccc(Cl)cc1` (racemic), the Papp A→B in the data set with MDR1 came out at 9.1 ×10⁻⁶ cm/s.

In the case of `O=C(NC1CCCOc2c1nn(-c1ccccc1Cl)c2-c1ccc(Cl)cc1)C1CCOCC1` (racemic), the Papp A→B with MDR1 came out at 6.8 ×10⁻⁶ cm/s.

Regarding `O=C(NC1CCCOc2c1nn(-c1ccccc1Cl)c2-c1ccc(Cl)cc1)c1ccno1` (racemic), the Papp A→B in the data set with MDR1 stood at 3.2 ×10⁻⁶ cm/s.

By Papp A→B is commonly meant the apparent permeability from the apical to the basolateral side of a cell layer. The logD is lipophilicity at a set pH, counting ionised and neutral species. A higher logD goes with a more lipophilic compound.
